Values after ≈ are worked out from the molar mass of the structure shown.
Assays:
[1] = test system: Streptococcus pyogenes; assay: Antibacterial activity against Streptococcus pyogenes at 10 to 100 ug/mL after 18 hrs by halo zone test; type: functional
Procedure, shortened: (§1)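 Disk diffusion (halo zone). Strains subcultured in BHI, 18 h at 37 °C. Cells suspended in saline by McFarland to about 10^5 CFU/mL, mixed with antibiotic agar at 40 °C and plated. 6.0 mm paper disks loaded with DMSO-stock dilutions of 10, 20, 25, 50 and 100 per mL. Inhibition zone diameter (mm) read after 18 h at 36 °C. Amoxicillin (30) disk positive control, DMSO disk negative control.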

[2] = test system: Streptococcus pyogenes; assay: Antibacterial activity against Streptococcus pyogenes after 18 hrs by macro dilution test; type: functional
Procedure, shortened: (§2)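 Macro-dilution broth test. Each tube received a 24 h old inoculum, standard inoculum about 10^5 CFU/mL. Incubated 18 h at 37 °C. MIC taken visually as the lowest concentration preventing visible growth. Amoxicillin positive control, DMSO negative control.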

[3] = test system: Staphylococcus aureus; assay: Antibacterial activity against Staphylococcus aureus after 18 hrs by macro dilution test; type: functional; procedure, shortened: as §2
[4] = test system: Escherichia coli; assay: Antibacterial activity against Escherichia coli at 10 to 100 ug/mL after 18 hrs by halo zone test; type: functional; procedure, shortened: as §1
[5] = test system: Salmonella typhimurium; assay: Antibacterial activity against Salmonella Typhimurium at 10 to 100 ug/mL after 18 hrs by halo zone test; type: functional, Salmonella enterica subsp. enterica serovar Typhimurium; procedure, shortened: as §1
[6] = test system: Escherichia coli; assay: Antibacterial activity against Escherichia coli after 18 hrs by macro dilution test; type: functional; procedure, shortened: as §2
[7] = test system: Staphylococcus aureus; assay: Antibacterial activity against Staphylococcus aureus at 10 to 100 ug/mL after 18 hrs by halo zone test; type: functional; procedure, shortened: as §1
[8] = test system: Salmonella typhimurium; assay: Antibacterial activity against Salmonella Typhimurium after 18 hrs by macro dilution test; type: functional, Salmonella enterica subsp. enterica serovar Typhimurium; conditions: Salmonella enterica; procedure, shortened: as §2

Compound | inhibition zone (IZ) [1] | MIC [2] | MIC [3] | inhibition zone (IZ) [4] | inhibition zone (IZ) [5] | MIC [6] | inhibition zone (IZ) [7] | MIC [8]
CC(C)CCC[C@@H](C)[C@H]1CC[C@H]2[C@@H]3/C(=N/NC(=S)NC4CCCCC4)C=C4C[C@@H](Cl)CC[C@]4(C)[C@H]3CC[C@]12C | 12.2 mm | 64 µg/mL (≈ 111 µM) | 32 µg/mL (≈ 55.7 µM) | 11.8 mm | 14.4 mm | 64 µg/mL (≈ 111 µM) | 13.4 mm | 128 µg/mL (≈ 223 µM)
CC(=O)O[C@H]1CC[C@@]2(C)C(=C/C(=N\NC(=S)NC3CCCC3)[C@H]3[C@@H]4CC[C@H]([C@H](C)CCCC(C)C)[C@@]4(C)CC[C@@H]32)C1 | 11.8 mm | 64 µg/mL (≈ 110 µM) | 32 µg/mL (≈ 54.8 µM) | 12.4 mm | 14.6 mm | 32 µg/mL (≈ 54.8 µM) | 12.5 mm | 64 µg/mL (≈ 110 µM)
CC1(C)S[C@@H]2[C@H](NC(=O)[C@H](N)c3ccc(O)cc3)C(=O)N2[C@H]1C(=O)O [AMOXICILLIN] | 22.2 mm | 32 µg/mL (≈ 87.6 µM) | 32 µg/mL (≈ 87.6 µM) | 20 mm | 25.2 mm | 32 µg/mL (≈ 87.6 µM) | 21 mm | 32 µg/mL (≈ 87.6 µM)
CC(=O)O[C@H]1CC[C@@]2(C)C(=C/C(=N\NC(=S)NC3CCCCCCC3)[C@H]3[C@@H]4CC[C@H]([C@H](C)CCCC(C)C)[C@@]4(C)CC[C@@H]32)C1 | 11.4 mm | 64 µg/mL (≈ 102 µM) | 128 µg/mL (≈ 204 µM) | 13.8 mm | 13.6 mm | 128 µg/mL (≈ 204 µM) | 12.6 mm | 128 µg/mL (≈ 204 µM)
CC(C)CCC[C@@H](C)[C@H]1CC[C@H]2[C@@H]3/C(=N/NC(=S)NC4CCCCCCC4)C=C4C[C@@H](Cl)CC[C@]4(C)[C@H]3CC[C@]12C | 14 mm | 128 µg/mL (≈ 212 µM) | 64 µg/mL (≈ 106 µM) | 12.4 mm | 14.6 mm | 64 µg/mL (≈ 106 µM) | 15.6 mm | 128 µg/mL (≈ 212 µM)
CC(C)CCC[C@@H](C)[C@H]1CC[C@H]2[C@@H]3/C(=N/NC(=S)NC4CCCC4)C=C4CCCC[C@]4(C)[C@H]3CC[C@]12C | 9.5 mm | 128 µg/mL (≈ 243 µM) | 256 µg/mL (≈ 487 µM) | 9.4 mm | 9.2 mm | 256 µg/mL (≈ 487 µM) | 10.4 mm | 128 µg/mL (≈ 243 µM)
CC(C)CCC[C@@H](C)[C@H]1CC[C@H]2[C@@H]3/C(=N/NC(=S)NC4CCCC4)C=C4C[C@@H](Cl)CC[C@]4(C)[C@H]3CC[C@]12C | 13.4 mm | 64 µg/mL (≈ 114 µM) | 64 µg/mL (≈ 114 µM) | 15.6 mm | 12.5 mm | 64 µg/mL (≈ 114 µM) | 16.2 mm | 128 µg/mL (≈ 228 µM)
CC(C)CCC[C@@H](C)[C@H]1CC[C@H]2[C@@H]3/C(=N/NC(=S)NC4CCCCC4)C=C4CCCC[C@]4(C)[C@H]3CC[C@]12C | 9.2 mm | 256 µg/mL (≈ 474 µM) | 128 µg/mL (≈ 237 µM) | 7.8 mm | 10.4 mm | 128 µg/mL (≈ 237 µM) | 10.2 mm | 256 µg/mL (≈ 474 µM)
CC(=O)O[C@H]1CC[C@@]2(C)C(=C/C(=N\NC(=S)NC3CCCCC3)[C@H]3[C@@H]4CC[C@H]([C@H](C)CCCC(C)C)[C@@]4(C)CC[C@@H]32)C1 | 16.8 mm | 64 µg/mL (≈ 107 µM) | 64 µg/mL (≈ 107 µM) | 13.2 mm | 14.5 mm | 32 µg/mL (≈ 53.5 µM) | 14.6 mm | 64 µg/mL (≈ 107 µM)
CC(C)CCC[C@@H](C)[C@H]1CC[C@H]2[C@@H]3/C(=N/NC(=S)NC4CCCCCCC4)C=C4CCCC[C@]4(C)[C@H]3CC[C@]12C | 11.3 mm | 128 µg/mL (≈ 225 µM) | 256 µg/mL (≈ 451 µM) | 10 mm | 10.2 mm | 256 µg/mL (≈ 451 µM) | 9.9 mm | 128 µg/mL (≈ 225 µM)

— ChEMBL document CHEMBL1140996, “Synthesis and in vitro antibacterial activity of new steroidal thiosemicarbazone derivatives” (2008)
